# Assay outcomes as filed in PubChem BioAssay.
# The list is not random: actives were taken first. Their share in the collection is about 1.9%.
# UHRF1 binding – UHRF1 methylated DNA binding inhibitors, primary screen, counter-screen for MBD2 inhibitor project, biochemical, TR-FRET, human UHRF1, single concentration. UHRF1 binding to methylated oligo. inhibition, % at 4.4 µM. 370,000 compounds, 0.75% hits. AID 687016, 2013; in the data active means inhibition above about 21%;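 further: UHRF1 SRA domain binding a hemimethylated CpG hairpin DNA probe; 0% = median of test compound wells and 100% = reference inhibitor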
# MBD2 DNA inh – inhibitors of MBD2 binding to methylated DNA, primary screen, biochemical, TR-FRET, DNA-binding domain, human; Methyl-CpG-binding domain protein 2 (Homo sapiens), Q9UBB5; MBD2 binding to methylated oligonucleotide; inhibition, % at 4.4 µM; 370,000 compounds, 0.31% hits; in the data active means inhibition above about 13%
# Target sequence (Q9UBB5 whole entry, looked up, the tested form may be a part): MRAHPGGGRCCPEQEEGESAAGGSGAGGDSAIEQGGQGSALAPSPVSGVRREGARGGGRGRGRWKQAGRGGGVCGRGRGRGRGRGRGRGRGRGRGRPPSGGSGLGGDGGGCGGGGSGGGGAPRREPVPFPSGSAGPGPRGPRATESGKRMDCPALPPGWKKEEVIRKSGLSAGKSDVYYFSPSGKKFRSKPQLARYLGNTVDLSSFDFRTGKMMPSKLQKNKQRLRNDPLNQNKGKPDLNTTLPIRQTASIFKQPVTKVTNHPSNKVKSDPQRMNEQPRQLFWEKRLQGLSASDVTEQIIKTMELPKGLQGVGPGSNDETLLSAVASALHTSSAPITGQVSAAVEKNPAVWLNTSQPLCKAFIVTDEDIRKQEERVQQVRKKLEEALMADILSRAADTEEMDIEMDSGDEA
# Rin1 Abl inh – inhibitors of Rin1-Abl protein binding, primary screen, biochemical, TR-FRET; 360,000 compounds, 0.4% hits; inhibition, % at 7.35 µM; Tyrosine-protein kinase ABL1 (Homo sapiens) + Ras and Rab interactor 1 (Homo sapiens), …; AID 588664, 2011; in the data active means inhibition above about 5%, passing the limit was not always enough
# LEDGF integ inh – blockers of LEDGF/p75-dependent integrase strand transfer – biochemical, TR-FRET, high throughput, primary screen | HIV-1 integrase (with human LEDGF/p75) | TR-FRET IN-LEDGF/p75 DNA integration, Eu/Cy5 | inhibition, % at 3.7 µM | 370,000 compounds, 0.64% hits | AID 743269, 2014;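 active means inhibition above the screen-wide mean plus 3 SD, cut at about 13% in these data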;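 further: signal is the Cy5 over europium emission ratio at 671 and 618 nm; 0% = plate median of compound wells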
# TDP2 absorb – human TDP2 enzyme inhibitors, primary screen, biochemical, epi absorbance, recombinant enzyme; 370,000 compounds, 0.34% hits; T5PNP hydrolysis, p-nitrophenol absorbance 415 nm; inhibition, % at 12.8 µM; AID 720702, 2013;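 active means inhibition above the mean of all tested compounds plus 3 SD, set per campaign, cut at about 25% in these data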;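 further: 0% = DMSO with enzyme and 100% = buffer with substrate but no TDP2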
#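 Test system: Human TDP2 enzyme | Reagent: 5 mM T5PNP | Compound dosing: 12.8 µM single point, 1% DMSO | Incubation: Enzyme reaction with compound for 2 h at 37 °C | Technique: p-Nitrophenol epi absorbance | Read-out: % inhibition relative to enzyme-containing and enzyme-free wells | Benchmarks: High control without enzyme, low control DMSO plus TDP2 | Replicates: Singlicate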
# TDP2 confirm – human TDP2 enzyme inhibitors, retest, confirmation, biochemical, epi absorbance, recombinant enzyme | shares compounds with TDP2 absorb | absorbance read-out | inhibition, % at 12.8 µM | 1,100 compounds, 22% hits | AID 743263, 2014; in the data active means inhibition above about 25%;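 further: 0% = vehicle with enzyme and 100% = no enzyme buffer only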
# IN multimer act – HIV-1 IN multimer formation enhancers, counter-screen for LEDGF/p75 integration inhibitor project, biochemical, TR-FRET | 2,000 compounds, 17% hits | activation, % at 7.7 µM | TR-FRET HIV-1 integrase multimerization | shares compounds with LEDGF integ inh; in the data active means activation above about 8.9%
# TRFRET interf – TR-FRET optical interference artefacts, confirmation, artefact control for LEDGF/p75-dependent integration inhibitor project, biochemical, HIV-1 IN multimerization | shares compounds with LEDGF integ inh | TR-FRET optical interference counterscreen | inhibition, % at 7.7 µM | 2,000 tested, under 10 active | AID 1053135, 2014;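 active means inhibition above the mean over all tested compounds plus 3 SD, which no compound reached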;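 further: 0% = integrase with antibodies and DMSO and 100% = antibodies without integrase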
# IN-LEDGF confirm – inhibitors of HIV-1 IN-LEDGF/p75 DNA integration, confirmation, biochemical, TR-FRET; shares compounds with LEDGF integ inh; TR-FRET LEDGF/p75-dependent HIV-1 integration; inhibition, % at 3.7 µM; 2,000 compounds, 36% hits; in the data active means inhibition above about 14%
# The depositor's hits bear a star; x = no result shown.
SMILES,UHRF1 binding,MBD2 DNA inh,Rin1 Abl inh,LEDGF integ inh,TDP2 absorb,IN multimer act,TRFRET interf,IN-LEDGF confirm,others
Cc1ccc(NC(=O)[C@H]2CC(=O)O[C@@H]2c2ccccc2)cc1C,4,7,x,-7,-2,x,x,x,
O=[N+]([O-])c1ccc(O)c(C=Nc2cccc3ncccc23)c1,-10,0,-2,20*,-14,4,-14,-2,
O=c1cc(-c2ccccc2)[nH][nH]1,-1,-5,3,23*,59*,-2,8,3,TDP2 confirm=4
COc1cccc(N(C(=O)c2cnccn2)C(C(=O)NC2CCCCC2)c2ccc(Cl)cc2)c1 (configuration not stated),2,4,3,0,-3,x,x,x,
C=CCN1CCc2nc(N)sc2CC1,4,12,-1,14*,3,0,-2,3,
COc1cccc(/C=N/Nc2nnc(C)n2N)c1OCc1ccccc1Cl,4,-5,-1,41*,54*,1,-3,-3,TDP2 confirm=-4
COc1ccc(/C=N/Nc2nnc(C)n2N)cc1OC(C)=O,8,-5,2,32*,42*,1,-3,3,TDP2 confirm=9
Nn1cnnc1N/N=C/c1ccc(Cl)c([N+](=O)[O-])c1,10,3,1,44*,75*,1,-3,7,TDP2 confirm=37*
NC(=O)C1CCCN(CC(O)COCc2ccc(Cl)cc2)C1 (configuration not stated),-3,1,0,78*,28*,1,-2,-2,TDP2 confirm=2
CC(=O)N1CCN(c2ccc(N3CCN(C(C)=O)[C@@H](C)C3)c(C)c2)[C@@H](C)C1,-4,-2,x,1,-3,x,x,x,
COc1cc(N)c2ncccc2c1SC,-1,-15,-1,16*,45*,3,-17,14*,TDP2 confirm=3
Cn1c(CNc2ccc(O)cc2)nc2ccccc21,7,-6,1,16*,35*,5,-20,-2,TDP2 confirm=1
O=C1C(Nc2ccccc2)=C(N2CCCCC2)C(=O)c2ccccc21,8,0,-1,22*,59*,-1,2,34*,TDP2 confirm=57*
CCOC(=O)c1cc2c(=Cc3ccc(N(C)C)cc3)c3ccccc3n2[n+]1C,30*,2,-8,21*,52*,20*,-73,54*,TDP2 confirm=56*
Cc1ccc(S(=O)(=O)Nc2ccc(O)c3ccccc23)c(C)c1,-5,-9,5,14*,29*,4,-14,2,TDP2 confirm=10
COCCn1c(N)c(S(=O)(=O)c2cccs2)c2nc3ccccc3nc21,12,-5,3,14*,57*,0,-2,-4,TDP2 confirm=-6
O=C1C(Nc2cccc(O)c2)=C(N2CCCCC2)C(=O)c2ccccc21,13,-6,-1,20*,51*,-1,4,37*,TDP2 confirm=52*
COC(=O)[C@]12CCCCC=C1N(Cc1ccc(OC)cc1)C(=O)[C@@H]2CC(=O)NCCCCc1ccccc1,0,-4,x,1,-3,x,x,x,
COc1ccc(C)cc1NCc1cc(=O)oc2cc(-c3ccccc3)c(O)cc12,-3,-2,0,-1,-6,x,x,x,
Cc1cccc(C(=O)Nc2ccc(O)cc2C(=O)O)c1,-1,3,3,0,7,x,x,x,
CN1CCN(CCOc2ccc(Cc3ccccc3)cc2)CC1,3,-7,2,2,3,x,x,x,
CCOC(=O)C1=CN(Cc2ccco2)S(=O)(=O)N(C)C1c1ccc2ccccc2c1 (configuration not stated),0,4,1,-2,3,x,x,x,
CCc1c(-c2ccc(Br)cc2)ncn1CCc1ccccc1OC,8,-1,x,-1,-2,x,x,x,
O=C(Nc1c(-c2ccc3c(c2)OCO3)[nH][nH]c1=O)c1cccc(C(F)(F)F)c1,14,2,3,20*,55*,2,-11,-3,TDP2 confirm=9
O=C(NCc1ccncc1)C1Cc2c(-c3ccc4c(c3)OCO4)ccnc2O1 (configuration not stated),3,3,-1,1,-4,x,x,x,
SMILES,UHRF1 binding,MBD2 DNA inh,Rin1 Abl inh,LEDGF integ inh,TDP2 absorb,IN multimer act,TRFRET interf,IN-LEDGF confirm,others
COC(=O)c1cc(-c2ccc(Cl)s2)c(=O)n2c1CCC2,-2,-2,x,1,4,x,x,x,
COc1ccc(-c2cc(C(=O)Nc3cccc(O)c3)no2)cc1,1,-4,0,38*,-1,1,-4,-7,
Clc1ccccc1N=Nc1ccccn1,5,-1,-1,25*,42*,1,-4,16*,TDP2 confirm=27*
O=C(Cc1ccccc1)NC1(O)C(=O)c2ccccc2C1=O,-9,-8,4,5,64*,x,x,x,TDP2 confirm=62*
CC1(Cc2cccc(C(F)(F)F)c2)C(=O)Nc2ccc(-c3ccc(F)c(Cl)c3)cc21 (configuration not stated),-1,-6,-2,-5,5,x,x,x,
O=C(O[C@H]1CC[C@@]23CCCN2C(=O)CCC[C@H]3C1)N1CCCC1,-4,-4,x,-2,-3,x,x,x,
CC1=NN(c2ccccc2)C(=O)/C1=C/c1cccs1,18,10,-1,46*,71*,3,-11,-1,TDP2 confirm=22
Cc1ccc(CN(C)C(=O)c2cc(COc3cccc(C(F)(F)F)c3)on2)o1,0,4,4,-3,5,x,x,x,
CCc1nnc(N/N=C/c2ccc(N3CCC(C)CC3)c([N+](=O)[O-])c2)n1N,-6,-1,-3,38*,68*,2,-9,0,TDP2 confirm=12
COC(=O)C1=C(C)N(Cc2ccc(C(F)(F)F)cc2)C(=NCc2ccccc2)NC1c1ccccc1 (configuration not stated),4,-3,x,-1,-2,x,x,x,
Cc1ccc2[nH]c(O)c(N=NC(=O)c3ccc(NS(=O)(=O)c4cccs4)cc3)c2c1,-4,-8,-3,-1,7,x,x,x,
